Activity calls are given as the source filed them. No cut-off for these calls is given here.
Assays:
Type in all cases: functional, cell-based
[1] = tested on: HepG2; assay: Induction of autophagy in human HepG2 cells assessed as decrease in P62 protein level measured after 24 hrs by Western blot analysis
Procedure, shortened: (§1)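 HepG2 cells exposed 24 h to test agent at final 1, 5, 10 or 20 μM. Lysis in RIPA buffer with protease inhibitor cocktail. Proteins resolved on 12% SDS-PAGE, blotted to nitrocellulose, and probed with antibodies to LC3B, P62, ATG5, ATG7, ATG4a and ATG4b. GAPDH served as loading control. Autophagosome formation was read as the LC3B II/I ratio.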

[2] = tested on: HepG2; assay: Induction of autophagy in human HepG2 cells assessed as increase in ATG7 protein level up to 20 uM measured after 24 hrs by Western blot analysis; procedure, shortened: as §1
[3] = tested on: HepG2; assay: Induction of autophagy in human HepG2 cells assessed as decrease in ATG4a protein level up to 20 uM measured after 24 hrs by Western blot analysis; procedure, shortened: as §1
[4] = tested on: HepG2; assay: Induction of autophagy in human HepG2 cells assessed as increase in ATG4b protein level up to 20 uM measured after 24 hrs by Western blot analysis; procedure, shortened: as §1
[5] = tested on: HepG2; assay: Induction of autophagy in human HepG2 cells assessed as increase in ATG5 protein level up to 20 uM measured after 24 hrs by Western blot analysis; procedure, shortened: as §1
[6] = tested on: HepG2; assay: Induction of autophagy in human HepG2 cells assessed as increase in LC3B2/1 ratio up to 20 uM measured after 24 hrs by Western blot analysis; procedure, shortened: as §1
[7] = tested on: HCT-116; assay: Cytotoxicity against human HCT116 cells by MTT assay
[8] = tested on: A549; assay: Cytotoxicity against human A549 cells by MTT assay
[9] = tested on: HepG2; assay: Cytotoxicity against human HepG2 cells by MTT assay
[10] = tested on: NCI-H460; assay: Cytotoxicity against human H460 cells by MTT assay

Row | Compound | Activity [1] | Activity [2] | Activity [3] | Activity [4] | Activity [5] | Activity [6] | IC50 [7] | IC50 [8] | IC50 [9] | IC50 [10]
1 | CC[C@@H](O)C(=O)C1=C2C=C(C)Oc3c4c(c(=O)cc(c32)C1=O)[C@]1(O)[C@H](O4)O[C@H](C)[C@@H](OC)[C@H]1O | Dose-dependent effect | Active | Active | Active | Active | Active | – | – | – | –
2 | CC[C@H]1O[C@@](C)(O)C[n+]2c(C)cc3c(c21)C(=O)c1cc(=O)c2c(c(O)c1-3)O[C@@H]1O[C@H](C)[C@@H](OC)[C@@H](O)[C@]21O | Dose-dependent effect | Active | Active | Active | Active | Active | 190 to 530 µM | 190 to 530 µM | 190 to 530 µM | 190 to 530 µM
3 | CCCC(=O)C1=C2C=C(C)Oc3c4c(c(=O)cc(c32)C1=O)[C@]1(O)[C@H](O4)O[C@H](C)[C@@H](OC)[C@H]1O | Dose-dependent effect | Active | Active | Active | Active | Active | – | – | – | –
4 | CC[C@@H](O)c1nc(C)cc2c1C(=O)c1cc(=O)c3c(c(O)c1-2)O[C@@H]1O[C@H](C)[C@@H](OC)[C@@H](O)[C@]31O | Dose-dependent effect | Active | Active | Active | Active | Active | 770 to 1800 µM | 770 to 1800 µM | 770 to 1800 µM | 770 to 1800 µM
5 | CC[C@H]1OC(=O)C[n+]2c(C)cc3c(c21)C(=O)c1cc(=O)c2c(c(O)c1-3)O[C@@H]1O[C@H](C)[C@@H](OC)[C@@H](O)[C@]21O | Dose-dependent effect | Active | Active | Active | Active | Active | – | – | – | –

— ChEMBL document CHEMBL4316660, “Isarubrolones Containing a Pyridooxazinium Unit from Streptomyces as Autophagy Activators” (J Nat Prod, 2019)
